# Measurements pooled from the literature.
# Lines come from different studies, so protocols differ.
# Cell line: MDA-MB-435
# Effect on: cell growth or viability
SMILES,technique,tested at,time,quantity,value
COc1cccc(Oc2ccccc2NC(=O)CNC(=O)c2cccc3ccccc23)c1,SRB,,48 h,GI50,70.8 nM
O=C1CCC2(Oc3cccc4cccc(c34)O2)c2c(O)ccc(O)c21,resazurin,,72 h,IC50,> 25000 nM
COc1ccc(C(=O)/C=C/c2cccc3ccccc23)cc1S(N)(=O)=O,SRB,10 µM,,inhibition,95%
CCOC(=O)c1[nH]c(Br)c(-c2ccc(OC)c(F)c2)c1Br,SRB,,,IC50,539 nM
COc1ccc(C(=O)/C=C/c2ccc(Cl)c(Cl)c2)cc1S(N)(=O)=O,SRB,,48 h,GI50,2400 nM
COc1cc(Nc2nccc(-c3cnn4nc(OC)ccc34)n2)cc(C(F)(F)F)c1,ATP luminescence,,,IC50,130 nM
COc1ccc(C(=O)/C=C/c2cccnc2)cc1S(N)(=O)=O,SRB,10 µM,,inhibition,26%
O=C1NCCc2[nH]c(-c3ccncc3)cc21,,,,IC50,> 10000 nM
CCOC(=O)c1[nH]c(Br)c(-c2ccc3c(c2)OCO3)c1Br,SRB,,,IC50,1800 nM
COc1ccc(N(C)c2nc(C)nc3c2C[C@@H](C)C3)cc1 (racemic),SRB,,,IC50,17 nM
CCOC(=O)c1[nH]c(Br)c(-c2ccc(OC(F)(F)F)cc2)c1Br,SRB,,,IC50,1700 nM
COc1ccc(C(=O)/C=C/c2cccc(Cl)c2)cc1S(N)(=O)=O,SRB,10 µM,,inhibition,86%
CCOC(=O)c1[nH]c(Br)c(-c2cccc(OC)c2)c1Br,SRB,,,IC50,633 nM
COc1ccc(-c2ccc(-c3ccc(C(=N)N)nc3)s2)cc1Cl,SRB,,,GI50,1730 nM
